The values below come from PubChem BioAssay.

Assay [1] in a line: OD615 S. cerevisiae growth inhibition, permissive medium, pilot counter-assay, permissive growth control for S. cerevisiae lifespan shortening project (AID 705;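 active = growth inhibition above 25% in both replicates, a cutoff set 3 SD above the mean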). Conditions: OD615, 24 h, at 10 µM, active compounds read high. In outline: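 Timing: 24 h exposure, 30 °C / Material: Saccharomyces cerevisiae strain carrying genetically modified DeaD replicative-lifespan system / Signal: OD at 615 nm / Compound: 10 µM single dose, 0.25% DMSO / Medium: SC raffinose/galactose permissive medium / Evaluation: reduction in yeast growth (OD615)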

A short description of assay [2]: Restrictive medium S. cerevisiae growth inhibition, OD615, pilot screen of yeast lifespan reduction project, restrictive growth control (AID 706;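 active = growth inhibition above a set limit, 3 SD over mean compound inhibition, in both replicates, cut at about 43% in these data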;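 also: modified DeaD lifespan yeast strain shifted to restrictive glucose medium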). Conditions: OD615, 48 h, at 10 µM, active compounds read high. In outline:
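System: Engineered S. cerevisiae DeaD strain | Detection: OD615 | Buffer or medium: CSMM-D glucose medium | Doses: 10 µM compound, 0.25% DMSO | Timing: 4 h pre-growth plus 48 h compound exposure, 30 °C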

The nature of assay [3]: viability gain of MRP-1-high H69AR cells under doxorubicin, pilot screen, MRP-1 activator project, CellTiter-Glo, duplicate (AID 807).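 Also: compound pretreatment 18-22 h then 72 h combined with doxorubicin; 0% = doxorubicin alone and 100% = vehicle without doxorubicin.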 Conditions: H69AR viability with doxorubicin, CellTiter-Glo luminescence; at 10 µM; active compounds read high. A general note: In ATP-based viability assays light output follows the ATP content of the culture.
The nature of assay [4]: growth suppression of beta-catenin knockout HCT116, pilot screen, human colon tumor cells (AID 823;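 active = cell viability at or below a set limit in both duplicate runs, the limit being the all-compound median minus 4 SD, cut at about 23% in these data, passing the limit was not always enough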;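 also: 0% = wells killed by 20 µM Hyamine and 100% = untreated DMSO cell wells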). Conditions: CellTiter-Glo, 60 h, at 10 µM, active compounds read low.
Assay [5] can be described thus: growth suppression of PTEN-deleted HCT116, pilot screen, cell-based, HCT116 clonal line, CellTiter-Glo (AID 824;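 active = viability at or below 27.92% in each of two runs, the all-compound median minus 4 SD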;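 also: 0% = 20 µM Hyamine control and 100% = vehicle cell control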). Conditions: 60 h, at 10 µM, active compounds read low.
A short description of assay [6]: inhibitors of the yeast RAM network, pilot screen, dse1pr::URA3 reporter, 5-FOA selection (AID 869;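 active = inhibition over a set limit, the all-compound mean plus 3 SD, in both replicate runs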;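 also: 0% = DMSO wells with no growth and 100% = 10 µM 1-NA-PP1 with full growth; RAM network block rescues cells from 5-FOA so hits raise OD615 growth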). Conditions: S. cerevisiae dse1pr::URA3 5-FOA growth, OD615, 2 d; at 10 µM; active compounds read high; strain carries analog-sensitive mutant Cbk1 kinase.
The nature of assay [7]: RAM signaling pathway blockade in yeast – S. cerevisiae, Pdr1DBD-CYC8 efflux-inhibited sensitized strain, primary screen (AID 1298;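 active = RAM network inhibition above 8.4% in each of two replicates, 3 SD over the compound average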;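 also: 0% = DMSO untreated cells without growth and 100% = 10 µM 1-NA-PP1 full growth; higher means more yeast growth rescued from 5-FOA killing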). The note with it: S. cerevisiae cbk1-as DSE1-URA3 strain, 5-FOA growth OD615, 2 d; at 50 µM; active compounds read high.

The structures appear in SMILES notation. A number with no mark means an inactive call. Records with an inconclusive call do not appear. The source made the active and inactive calls.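 The calls were made as follows, unless noted: active = viability increase at or above a cutoff of the median across tested compounds plus 3 SD (cut at about 8.5% in these data, passing the limit was not always enough); inconclusive = some gains above the cutoff, reason not given; inactive = the rest.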

Usually viability stands for a read-out of living cells in per cent, often relative to untreated cells. By inhibition is commonly meant the drop in the measured response relative to a control, in per cent. On to `COc1ccc(Cl)cc1NC(=O)Cn1c(=O)n2nc(C)nc2c2ccccc21`, for which the growth inhibition in assay [1] was -7.69%; in assay [2] it was 3.31%. In assay [3], the viability increase is -7.15%. Besides, the viability in assay [4] was 90.9%; in assay [5], 87.8%. Moreover, the inhibition in assay [6] is 0.175%. For the same compound, the RAM network inhibition in assay [7] is 6.46%.

Consider `CC(C)Cc1nnc(NC(=O)CCN2C(=O)c3ccccc3C2=O)s1`, for which the growth inhibition was 5.23% in assay [1] and 16% in assay [2]. For the same compound, in assay [3], the viability increase is 0.42%. Besides, the viability is 106% in assay [4] and 98.4% in assay [5]. Moreover, the inhibition in assay [6] is 1.21%. For the same compound, the RAM network inhibition in assay [7] was 9.47%.

Turning to `CCOC(=O)C1=C(C)Nc2nc(C)nn2C1c1ccc(C)cc1` (stereo not drawn), the values for the growth inhibition in assay [1] and in assay [2] were -0.5% and 7.16%, respectively. Moreover, in assay [3], the viability increase is -1.84%. The values for the viability in assay [4] and in assay [5] were 100% and 97.8%, respectively. For the same compound, the inhibition in assay [6] was 1.9%. The RAM network inhibition in assay [7] is -0.2%.

On to `COc1ccc(-n2ncc3c(N4CCCCC4)ncnc32)cc1`, for which the growth inhibition in assay [1] is -12.2%; in assay [2], 0.385%. In assay [3], the viability increase is -3.57%. Besides, the viability in assay [4] is 67.8%; in assay [5], 57.1%. Besides, the inhibition in assay [6] was 1.78%. In assay [7], the RAM network inhibition was -1.99%.

As for `COc1ccc(NC(=O)Nc2ccc3nccnc3c2)cc1`, the growth inhibition in assay [1] was -13.5%; in assay [2] it was -17.2%. Further, the viability increase in assay [3] was -4.49%. In addition, the viability in assay [4] was 67.5%; in assay [5], 68.7%. Moreover, in assay [6], the inhibition was 1.81%. For the same compound, the RAM network inhibition in assay [7] was 3.72%.

Turning to `c1ccc(-c2cnnc(N3CCCCC3)n2)cc1`, the results for the growth inhibition in assay [1] and in assay [2] were -4.88% and 8.84%, respectively. Besides, the viability increase in assay [3] is -1.75%. Moreover, the viability in assay [4] is 102%; in assay [5], 97.4%. For the same compound, the inhibition in assay [6] was 0.13%. Moreover, the RAM network inhibition in assay [7] was 5.69%.

As for `Oc1ccccc1-c1nnc(COc2ccccc2)o1`, the values for the growth inhibition in assay [1] and in assay [2] were -1.18% and 14.6%, respectively. In addition, in assay [3], the viability increase is -1.43%. Besides, the viability in assay [4] was 72.2%; in assay [5] it was 75.5%. The inhibition in assay [6] was 1.24%. In addition, the RAM network inhibition in assay [7] was 5.2%.

As to `O=C(CN1C(=O)CSc2ncccc21)N1CCOCC1`, the growth inhibition in assay [1] is 7%; in assay [2] it was -0.87%. The viability increase in assay [3] is -0.22%. Besides, the viability in assay [4] was 97.9%; in assay [5], 101%. In addition, the inhibition in assay [6] is -0.115%. In addition, the RAM network inhibition in assay [7] is 7.38%.

On to `c1ccc(Cn2c(CSc3nnnn3-c3ccccc3)nc3ccccc32)cc1`, for which the growth inhibition in assay [1] is 0.645%; in assay [2], 5.56%. For the same compound, the viability increase in assay [3] was -2.93%. In addition, the viability was 96.3% in assay [4] and 95% in assay [5]. The inhibition in assay [6] is 1.48%. The RAM network inhibition in assay [7] is 5.11%.

On to `CC(C)NS(=O)(=O)c1ccc2c(c1)oc(=O)n2C`, for which the values for the growth inhibition in assay [1] and in assay [2] were -2.26% and 2.4%, respectively. In addition, the viability increase in assay [3] is -0.75%. Further, the viability in assay [4] is 106%; in assay [5] it was 98.7%. Besides, the inhibition in assay [6] was -0.14%. For the same compound, the RAM network inhibition in assay [7] was 0.91%.

With `O=C(CCc1nc2ccccc2[nH]1)N1CCN(C(=O)c2ccco2)CC1`, the figures for the growth inhibition in assay [1] and in assay [2] were -9.21% and -5.44%, respectively. The viability increase in assay [3] is -0.98%. For the same compound, the viability is 101% in assay [4] and 96.7% in assay [5]. Further, the inhibition in assay [6] was 0.87%. Also, the RAM network inhibition in assay [7] is 1.88%.

For the compound `CCOC(=O)C1CCN(S(=O)(=O)c2ccc(OCC)cc2)CC1`, the growth inhibition in assay [1] is -6.07%; in assay [2], -13.5%. Further, the viability increase in assay [3] was -2.24%. Moreover, the values for the viability in assay [4] and in assay [5] were 92% and 94.4%, respectively. Further, the inhibition in assay [6] was 0.575%. In assay [7], the RAM network inhibition is 6.62%.

`O=C(Nc1nnc(-c2ccco2)o1)C1CCCCC1`: the growth inhibition in assay [1] was -17%; in assay [2], -13.8%. The viability increase in assay [3] is -1.58%. For the same compound, the viability in assay [4] is 99.1%; in assay [5] it was 93.2%. In addition, the inhibition in assay [6] was 1.52%. Further, the RAM network inhibition in assay [7] is 0.58%.

Regarding `O=C(c1nnc(Cc2ccc(Cl)cc2)o1)N1CCOCC1`, the growth inhibition in assay [1] was -7.58%; in assay [2], 1.76%. The viability increase in assay [3] is -0.86%. The figures for the viability in assay [4] and in assay [5] were 105% and 107%, respectively. The inhibition in assay [6] is 1.23%. Besides, the RAM network inhibition in assay [7] was 0.99%.

As to `CCOc1cccc(C(=O)Nc2nnc(-c3ccco3)s2)c1`, the growth inhibition in assay [1] was -7.86%; in assay [2] it was -7.51%. Besides, the viability increase in assay [3] was -0.2%. Also, the viability in assay [4] is 103%; in assay [5] it was 104%. Moreover, the inhibition in assay [6] was 3.44%. Also, the RAM network inhibition in assay [7] is 2.28%.

With `O=C(N[C@@H](Cc1ccccc1)C(=O)O)c1cccnc1`, the growth inhibition was -5.99% in assay [1] and -10.1% in assay [2]. Further, the viability increase in assay [3] was 0.01%. Also, the viability in assay [4] is 96.1%; in assay [5] it was 96.2%. The inhibition in assay [6] is 2.62%. For the same compound, the RAM network inhibition in assay [7] was 6.61%.

As for `COCCCNC(=O)c1ccccc1Oc1ccccc1`, the growth inhibition in assay [1] is -8.28%; in assay [2], -2.05%. The viability increase in assay [3] was -1.39%. Further, the viability in assay [4] is 96.3%; in assay [5], 97%. Besides, the inhibition in assay [6] is 1.46%. Besides, the RAM network inhibition in assay [7] was 1.58%.

Consider `CCOC(=O)C1CCCCN1C(=O)CCc1c(C)nc2cc(-c3ccccc3)nn2c1C` (stereo not drawn), for which the growth inhibition in assay [1] was 4.13%; in assay [2], -4.46%. The viability increase in assay [3] was 1.11%. Besides, the viability in assay [4] is 52.9%; in assay [5], 78%. The inhibition in assay [6] was 1.38%. For the same compound, the RAM network inhibition in assay [7] was -2.1%.

As for `N#Cc1nc(COc2ccc(Br)cc2)oc1N1CCCCCC1`, the growth inhibition in assay [1] was -13.1%; in assay [2], 3.57%. Besides, in assay [3], the viability increase is 4.39%. Besides, the values for the viability in assay [4] and in assay [5] were 62.4% and 67.5%, respectively. For the same compound, the inhibition in assay [6] is 2.33%. The RAM network inhibition in assay [7] was 7.31%.

For `O=C(c1ccc(COc2ccccc2Cl)o1)N1CCN(c2ccccc2)CC1`, the growth inhibition in assay [1] was -15.6%; in assay [2], -13.4%. In addition, the viability increase in assay [3] was -4.18%. Moreover, the figures for the viability in assay [4] and in assay [5] were 61.7% and 69.7%, respectively. In assay [6], the inhibition is 2.33%. Moreover, the RAM network inhibition in assay [7] is 5.58%.

Take `O=C(COC(=O)C1(c2ccccc2F)CCCC1)N1CCN(C(=O)c2ccco2)CC1`: the figures for the growth inhibition in assay [1] and in assay [2] were -13.4% and -13.8%, respectively. Besides, the viability increase in assay [3] was -2.48%. Also, the viability in assay [4] is 87.3%; in assay [5], 95.4%. Further, the inhibition in assay [6] is 0.995%. For the same compound, the RAM network inhibition in assay [7] is 1.19%.

Consider `CCOC(=O)c1[nH]c2c(c1C)C(=O)CC(c1ccc(F)cc1)C2` (stereo not drawn), for which the growth inhibition in assay [1] is -5.83%; in assay [2] it was -18.5%. Moreover, in assay [3], the viability increase is -4.6%. Besides, the figures for the viability in assay [4] and in assay [5] were 16.7% (active) and 20.4% (active), respectively. Also, in assay [6], the inhibition is 0.11%. The RAM network inhibition in assay [7] was 1.42%.

For the compound `CCOC(=O)c1[nH]c(=O)[nH]c1COC(=O)c1cc2ccccc2o1`, the growth inhibition in assay [1] is -14.6%; in assay [2] it was -12.6%. Moreover, the viability increase in assay [3] is -1.09%. The viability is 92.6% in assay [4] and 105% in assay [5]. Moreover, the inhibition in assay [6] was -0.22%. Moreover, the RAM network inhibition in assay [7] was 2.38%.

Consider `Cc1ccc2oc(=O)c3cnn(CC(=O)NCCN(C)C)c3c2c1`, for which the growth inhibition in assay [1] is -13%; in assay [2] it was -11.6%. The viability increase in assay [3] is 0.12%. Also, the viability in assay [4] is 101%; in assay [5] it was 97.7%. The inhibition in assay [6] is 0.365%. In addition, in assay [7], the RAM network inhibition is 0.55%.
